Source: the EternaBench riboswitch data

Tested on: MS2 coat protein
Experiment: apparent Kd, MS2 coat protein; higher = weaker binding; RNA-MaP array; FMN 200 µM where present
Summary of the method: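 On Illumina sequencing-chip clusters, designs were transcribed by stalled E. coli RNA polymerase and titrated with SNAP-549-labelled MS2 coat protein (0.7 or 1.5 nM, doubling to 3 µM), without and then with constant ligand, in 100 mM Tris-HCl pH 7.5, 80 mM KCl, 4 mM MgCl2, BSA, DTT, yeast tRNA and Tween-20. Apparent Kd is the median of filtered per-cluster curve fits to green signal normalised to red-channel RNA signal and control-cluster median Fmax.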

[1] = designed as: OFF switch for flavin mononucleotide, no ligand
[2] = ligand present: flavin mononucleotide, designed as: OFF switch for flavin mononucleotide
[3] = designed as: ON switch for flavin mononucleotide, no ligand
[4] = ligand present: flavin mononucleotide, designed as: ON switch for flavin mononucleotide

| Sequence | apparent Kd [1] [µM] | apparent Kd [2] [µM] | apparent Kd [3] [µM] | apparent Kd [4] [µM] |
| --- | --- | --- | --- | --- |
| AUUUUUAAGGUAGGAUAUAGUAUGAUGGUUUAAUUAGAAGGAUCUCACAUGAGGAUCACCCAUGUAAUAGGAUUACCCAUGUAU | 0.0537 | 0.0333 | – | – |
| CGAUCGGAAGGAUAUACACCUCACGUCAAACGGACAACCGGACAUGAGGAUCACCCAUGUAGAAGGUCCAAAAU | 0.0726 | 0.238 | – | – |
| AUUUAGUGCGAGAAGGCGUGGUCACAUGAGGAUCACCCAUGUCAGUACACGAGGAUAUCGAUCCGCUAUGUAAAUAUAUGCGGC | – | – | 0.078 | 0.00751 |
| UUUAGUUCAGGAUAUGUAGAUUUUAACAUGAGGAUCACCCAUGUAGAUCCUGAAUUAACUACAGAAGGGAACAUUC | 0.0171 | 0.0442 | – | – |
| AGCUAAAACGAAGGAUAUACUGACAUGAGGAUCACCCAUGUCUACAUGAUUUAUUGUGAUCACAUGUAGAAGGUCGUACUAACA | – | – | 0.0744 | 0.0277 |
| AACUAUGAAUUGAUAGUGUCUGACAGAAGGCAAUAGGUUGUGACCGACAUGAGGAUCACCCAUGUUGAGGAUAUGUCUAGCUAC | 0.0532 | 0.366 | – | – |
| AAUGUUGGAGGAUAUACGCGAGUGCUCAGUUGGCCCGGUCGACAUGAGGAUCACCCAUGUAGAAGGCCGACGCU | 0.0144 | 0.0169 | – | – |
| UCAGUAGAGUCAGGAUAUACGUCCAAAUUUCCUCACAUGAGGAUCACCCAUGUAGAAGGGACUCUACUGUAAGUCGGAAACGAC | 0.00742 | 0.031 | – | – |
| UUGUUGUAUGUAGGAUAUGCAUAUUAUUAUUGUGCAGAAGGACAUGAGGAUCACCCAUGUAUAUUAUUAUUAUAUAUUAUAUAU | 0.0353 | 0.0543 | – | – |
| CAAAAGCGAGGAUAUACAUGAGGAUCACCCAUGUGGCAGCCAUGUAGGAGUGACGUCGGUAGAAGGCGCACCCU | 0.0998 | 0.141 | – | – |
| AAAAAACAUGAGGAUCACCCAUGUCAGGAUAUCGUAAAAAAAAAAAAAAAAAAAAAUGCGAGAAGGGACUGGAA | 0.0874 | 0.125 | – | – |
| UUUGCAUUCCGAGGAUAUUCAUAUAAUGACUACACAUGAGGAUCACCCAUGUGGCGAUAGCCUAGGGAGAAGGCGGUUUGCUUU | – | – | 0.0203 | 0.0178 |
| GAGCUGUGAGGAUAUACAUGAGGAUCACCCAUGUUAAGGAAGUGGUGUAUAUUUUAGUGUAGAAGGCACUUAUU | 0.121 | 0.439 | – | – |
| GUGAAACAUGAGGAUCACCCAUGUGAGGAUAUGAUACUAUGUACUUCGGUACAUAGUAUCAGAAGGCACAGUGA | 0.0961 | 0.282 | – | – |
| AUUUAACAUGAGGAUCACCCAUGUGAGGAUAUGUCCAUAUUCGGCAAAUCGGAUAUGGACAGAAGGCACACCGG | 0.105 | 0.194 | – | – |
| AACAGUAGAGGAUAUACAUGAGGAUCACCCAUGUGAUUAUUACGUGGCGUACCACGAAGUAGAAGGCUACUGGA | 0.061 | 0.203 | – | – |
| UAUAUAUAGGCAGGAUAUACAUGAAUAUAUAUAAUAUAGUAUGAUGUAACAUGAGGAUCACCCAUGUAGAAGGGCCAAUAUAUA | 0.0362 | 0.0839 | – | – |
| CGUUAUUCAGGAUAUGGCGUGUUAUACAUGAGGAUCACCCAUGUAGAUCCUGGUUAGGCCUCAGAAGGGAAUGUUC | 0.0437 | 0.0378 | – | – |
| AGAGACCUCACAGGAUAUGCUGGACUUUGUCCAGCAGAAGGGUGAAAACAUGAGGAUCACCCAUGUAUGGUCUCCAAAUUUAAG | – | – | 0.182 | 0.0135 |

| Sequence | apparent Kd [1] [µM] | apparent Kd [2] [µM] | apparent Kd [3] [µM] | apparent Kd [4] [µM] |
| --- | --- | --- | --- | --- |
| AUGCCGUGCAGAGCGCGACGGCGUACAUGAGGAUCACCCAUGUAGGAUAUACUACACAAAGUGUAGUAGAAGGACGUGCGACUG | 0.0306 | 0.0334 | – | – |
| ACUGACAUGAGGAUCACCCAUGUCUUGAAUAGGUCAAAUUCACAGGAUAUGCACGCGGACAGAGUGCAGAAGGGUGAUGCAAUG | – | – | 0.044 | 0.0118 |
| AAAAUGUGAGGAUAUCCGAAGGCGUCUGAUAGACGAGGCUAGGAGAAGGCACAUGAGGAUCACCCAUGUAAAAA | 0.0466 | 0.0951 | – | – |
| CCGAUUAGCACAGGAUAUGGGAACUCGUAAUUCCCAGAAGGGUGAGCCAAUACAUGAGGAUCACCCAUGUGCGGUAGGUCGGGA | – | – | 0.0405 | 0.051 |
| GGGCCCGGUGUGAGGAUAUGCUCGGGUAAACUCGGGCAGAAGGCACAUGAGGAUCACCCAUGUAAGCCGGGCCC | 0.0138 | 0.0146 | – | – |
| GUGGUGCAUAUACGUGGAUGUACAUGAGGAUCACCCAUGUAAGAGGAUAUGCGGAUACUAGCUCAGCAGAAGGCUUACAAAUGA | 0.0303 | 0.24 | – | – |
| GCACGGUAUGUAGGAUAUGCAUAGCAUUGCUAUGCAGAAGGACAUGAGGAUCACCCAUGUAUGUAUUCCAUACUAAUCCCGUGG | 0.00538 | 0.00572 | – | – |
| GGAUAGGACAGAGGAUAUACGUGCUAGAGAUACUAGCAAAAUUUCCUCACAUGAGGAUCACCCAUGUAGAAGGCUGCCCUAUCG | 0.0138 | 0.374 | – | – |
| AAGUAGGCAGGAUAUACAUGAGGAUCACCCAUGUGCCCAUGAAAGGUACUUUCGAAAGGUAGAAGGGCCUACAA | 0.0165 | 0.0356 | – | – |
| AACAGACAUGAGGAUCACCCAUGUAGAAUUAUGGGAGGAUAUACAAAGACGAGAGUCAGAGUAGAAGGCCUAGGAC | – | – | 0.0465 | 0.0299 |
| UAUUAAUGCAAGGAUAUGCUUUUAAUUUUUUUUGCAGAAGGUGCAACAUGAGGAUCACCCAUGUUUCAGGGUAU | 0.0421 | 0.0576 | – | – |
| ACCUUACUGGUCAGGAUAUACAGUCUUUGGUGUGUGUAGAAGGGACAUGAGGAUCACCCAUGUAGGUUGCAUUA | 0.164 | 0.172 | – | – |
| AGCAUGCUAGGAUAUACGGGACAUUAGGGUUCGUCGUAUGGACAUGAGGAUCACCCAUGUAGAAGGAGCGUGCA | 0.0207 | 0.0442 | – | – |
| GGACAUCCCACAGGAUAUGCUGGACUUUGUCCAGCAGAAGGGUGAAAUACAUGAGGAUCACCCAUGUGGAUGUCCAUAUUUAAU | – | – | 0.747 | 0.253 |
| GCGUACUGAGGAUAUACAUGAGGAUCACCCAUGUGACACAGCGUUUAGUGAUGAAUUUGUAGAAGGCAGUAGGC | 0.146 | 0.219 | – | – |
| AAUAACCAAGGAUAUACAUGAGGAUCACCCAUGUGGCGUCUGCGAGCUACAUCCCUUAGUAGAAGGUGGACCAG | 0.0234 | 0.027 | – | – |
| CCCACGAAAGUCGAACGAUGUAGCAGAAGGACAUGAGGAUCACCCAUGUCAGCUGUAACAGCCAUGUAGGAUAUGCUACAUCCC | 0.00524 | 0.00688 | – | – |
| AACAUUGACAAGAAGGCAAACAUGAGGAUCACCCAUGUUCUGCAUGUAUAUUGAGGAUAUUGCCAAUGUAUGUGGAUCACCCAA | 0.00676 | 0.0148 | – | – |
| GAAGCACACAUUAACAUGAGGAUCACCCAUGUCAAAAGACAUGAGGAUAUGGAUCUGAAGAAGAUCCAGAAGGCAUUGUGCUAA | – | – | 0.388 | 0.0256 |

| Sequence | apparent Kd [1] [µM] | apparent Kd [2] [µM] | apparent Kd [3] [µM] | apparent Kd [4] [µM] |
| --- | --- | --- | --- | --- |
| UUGUUCUGAGGAUAUACAUGAGGAUCACCCAUGUGUUUCAGCUAGGAGACUAGCGAAUGUAGAAGGCUGUUCUC | 0.0154 | 0.0158 | – | – |
| GGUCGGCGAGGAUAUACAUGAGGAUCACCCAUGUGAUAGAUUGCACGCGUACGUGUAUGUAGAAGGCGCUGACG | 0.0218 | 0.2 | – | – |
| CGAUAGUGUAGUUAUCCGUAGCGAACAUGAGGAUCACCCAUGUAGGAUAUGUUACUAAACUAGUAACAGAAGGGCGUGAGUCUU | 0.0302 | 0.0306 | – | – |
| UCCGAUGUACAUGAGGAUCACCCAUGUCACAUGCCCGUGACACAGGAUAUCCAGGAUAGGCCAAAGGAGAAGGGUGAUCCGCGG | – | – | 0.0643 | 0.0945 |
| CUUCCAGUUGCAGGAUAUCGGGAGGAGAGAUUACGAGAAGGGCAACAUGAGGAUCACCCAUGUAUGUGCUUGGGACAACCUAUC | 0.0132 | 0.0382 | – | – |
| GGUCGUCACAUUAACAUGAGGAUCACCCAUGUCUCUAGACAUGAGGAUAUGGAUCCUAAUUGGAUCCAGAAGGCAUGGACGACC | – | – | 1.49 | 0.142 |
| AUUAGUAUCUAGGAUAUCUAGUACAUAGUAUCUAGAGAAGGAGAUACAUGAGGAUCACCCAUGUUCUGUGAUCU | 0.204 | 0.0444 | – | – |
| CUGCUCGUAGAGAAGGCGUGGGCACAUGAGGAUCACCCAUGUCGCAGUACGAGGAUAUUUGCCGGCCCGCCCAAAAUGGCGCGA | – | – | 0.22 | 0.0962 |
| GCGAACUGUGUAGGAUAUUGAGCACUUUUGGAGCAAGAAGGACACCAAGUGCUGACUAUACAUGAGGAUCACCCAUGUUCAGCA | – | – | 0.0309 | 0.0171 |
| UCACACCACGUUAGGAUAUCGCUGGACAAAACUGGCGAGAAGGAACAUGAGGAUCACCCAUGUGACUUCAAGGU | 0.0162 | 0.0185 | – | – |
| UAGAAGUCAGGAUAUCCUGCUCGUCACUUGCGUGAUGAGUAGGAGAAGGGACAUGAGGAUCACCCAUGUAAAGA | 0.0538 | 0.0534 | – | – |
| UUGGGUCGGGAGGAUAUUCGGGCCCAAGGGCUUGGAGAAGGCUCGACAUGAGGAUCACCCAUGUAAGUGUACUU | 0.0264 | 0.0733 | – | – |
| UUCAAAUCGUAGAAGGGUGACAUGAGGAUCACCCAUGUGCAGCAGCCGUGAACGGCCAUGCUGCCACAGGAUAUACGAUGGAGU | – | – | 0.0932 | 0.0965 |
| UCGACGAAAGUCGAACGAUGUAGCAGAAGGACAUGAGGAUCACCCAUGUCAGCUGUAACAGCCAUGUAGGAUAUGCUACAUCGG | 0.00443 | 0.00537 | – | – |
| UUACAUACAAAGGUACAUGAGGAUCACCCAUGUUUGUUGGGAAGAAGGGUAACAGUACUACAUAUAUAGGAUAUUUCACAAAUG | – | – | 0.106 | 0.0734 |
| UUUUUUUUAGUAAGGAUAUGAUGCAGGAAACUGCGUCAGAAGGUACAUGAGGAUCACCCAUGUUAAUUUUUUUU | 0.0172 | 0.0224 | – | – |
| CCCAGAGAUGAGAAGGGACACGGGUGCUUUCUGACAUGAGGAUCACCCAUGUCAGGAUAUCAGCAUGGCGUCGGGAUGCCCGAC | 0.00724 | 0.0058 | – | – |
| AGAUGGUAGAGAGGAUAUCAUGUGCUGACAUGAGGAUCACCCAUGUAGGGACGUCGGUCCAAUUAUGAGAAGGCUCUACCAUCU | – | – | 0.0856 | 0.0559 |
